Variants at the floor of the assay were thinned out.
B1: tRNA (parent)
chain: GUUCCGUUGGCGUAAUGGUAACGCGUCUCCCUCCUAAGGAGAAGACUGCGGGUUCGAGUCCCGUACGGAACG

Variants of: B1
Assay: yeast fitness relative to wild type (ratio to wild type); higher = fitter; tRNA-Arg(CCU), competitive growth, 37 C, YPD
How it was run: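 Variants of the tRNA-Arg(CCU) gene, chemically synthesised with a 3% per-site mutation rate at 69 sites, were placed at the native genomic locus in Saccharomyces cerevisiae. The pooled strains were competed in YPD at 37°C for 24 hours in six parallel replicates. Gene amplicons from the start population and from each end population were read by 100-nucleotide paired-end sequencing. Darwinian fitness relative to wild type came from changes in genotype frequencies; genotypes needed ≥ 100 starting reads, and estimates < 0.5 were set to 0.5.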

Variant	yeast fitness
A20C C30G U35C C60A	≤ 0.5
G44C C49U U59G	≤ 0.5
A43C C55U G67C	0.556
C11U A14G C27A G48A U53A C61G	≤ 0.5
U2G A15G G17A G52C C66A	≤ 0.5
C4G A45C A69U	0.789
U35A U47C C49U C62A A69G	0.718
C22A G23C C30U C66G	≤ 0.5
U7G A43U A65C	1
G12C A37G G38A U47A	≤ 0.5
C55G C62U	0.626
U16A C31A C33G G38A	≤ 0.5
U2G C24G C29G C31G A69C	≤ 0.5
G9C C34U A45C G48C	≤ 0.5
C11A A21G C34U A37G G58A	≤ 0.5
C4G C11U A14U C30G	≤ 0.5
C27G G48C G56C	≤ 0.5
C30G A37C A42G A57U	1.01
A43G A45U	1.01
C5G C29G C34U	≤ 0.5
C5U C27G C31G G44C A45G	≤ 0.5
A57U G67A	0.84
C5U G25A A37U A40C C61A	≤ 0.5
C22G A43C A70U	0.593

Variant	yeast fitness
U3G U59A	0.793
U3G C22U A57G C60A A65U	0.63
C4A C33A G39C C49U U54A A70U	≤ 0.5
U3C C34U	0.789
G10C A40U G50A	≤ 0.5
G18A C46A G51C C60U	≤ 0.5
A14G A20U C22G A43G A69C	≤ 0.5
G10A A57U	0.607
A21U A57U C61G	≤ 0.5
C4G C5G U26G A45C G67A	0.664
G9A G10A C31G A65U	≤ 0.5
C11U G38A C60U G67C	≤ 0.5
C5U C27U G48A G67C	≤ 0.5
U2C A43U G48A C61G A70C	≤ 0.5
G9C A42C C49G G68A	≤ 0.5
G6C A45C U47C G68C	≤ 0.5
C5G G10C A15C C34U C55A	≤ 0.5
U8G G12A G38A A69U	≤ 0.5
A14G A15C	0.733
A20C C22U C33U C66A	≤ 0.5
C4G C11A C30G C61G	≤ 0.5
A20G A21C G39C C62G	≤ 0.5
U7A U8G C30G G63A	≤ 0.5
U3A C46A	1.05

Variant	yeast fitness
C22U G50A G56A	0.793
C33U A57U	0.546
A14U G38A G58A	≤ 0.5
C4G A20U C60G C62G	0.584
U7G G39A C66U	≤ 0.5
G17C U19C	0.785
C4G C5U G44C G67U	≤ 0.5
C11U C31U A37U A70U	≤ 0.5
C27U C34G C62A	0.586
G17C A21G C33A C49U	≤ 0.5
U2A G58C C66U	0.702
C29A G48A	0.688
U2A G6A C33G C34G C61A	≤ 0.5
U8A U32A G52A G56C	≤ 0.5
U8A U16G C31U C34A A37U G41C	0.525
C5U U64G	0.853
A14C U35C A65G	0.525
A20U G41A	0.867
C22G C31U C66G	0.512
U2C A36U	0.682
C5U A57C C62U	0.54
G17C C22U U32C A40U A65G	≤ 0.5
G25A U35A G52A U59C C66A G67A	≤ 0.5
G17A G48A	0.951

Variant	yeast fitness
U32A C33A A43U C55U	≤ 0.5
U3C C5G C24A	≤ 0.5
C11U A14C C27U C31U C33A G67C	≤ 0.5
C22U C30A C31U	≤ 0.5
A21G C55G C66U A69C	≤ 0.5
C27U C29G C55U A65G C66A	≤ 0.5
U3A G10C C24G A37U G38A G48C	≤ 0.5
C46U C60A	0.543
A21G G23A C46A	0.543
A37U C49A	0.712
C5A C30G	0.608
C27G A37C G52C	≤ 0.5
U8A G18C G25C A45U C49G	≤ 0.5
G18A G58C A65U	≤ 0.5
C5A G17C A70C	≤ 0.5
C29G A45C	0.614
U2C A45G G68A	≤ 0.5
G41A C60A	0.667
C4A G23C G50A A57G	0.62
A70U	1.02
A37C C49G A57C A70G	0.516
G12A G17A	0.881
G12A G44C G67A	0.513
A14U C34A G48A U59C	0.541

Variant	yeast fitness
G18A A21U	0.528
A21U C46U C66A	≤ 0.5
A65U A70C	0.823
U3C A57G A70U	0.564
C5U C61G	0.771
G25C A36U	0.724
U7C G9A A20U A36G C55G	≤ 0.5
G23A C34G	0.582
C5U C30A G39A C66G	≤ 0.5
G9C C27U C33G A37G	≤ 0.5
U3C G41C	0.824
A14G A36G G51C U59G	≤ 0.5
G10C U19G C29U U54A	≤ 0.5
U8C G23C C29G A45U	≤ 0.5
G39C A43G G44C A45U C49G	0.563
U8A A36U G39A C66U	≤ 0.5
U2A U16G G41C	0.649
C4U G10C G23A U26C A43G U53A	≤ 0.5
C5G U16C	0.722
U13C A15U U16A U19A C34U G67A G68C	≤ 0.5
C31G C60G C62U G68A	≤ 0.5
U13C C24U U53A C66U	≤ 0.5
G6A A45C A70U	≤ 0.5
C5A G17C G58C	≤ 0.5

Variant	yeast fitness
C31G A40U A45C	0.533
U3G A37C G56A	0.533
A43U C49G	0.727
U3G C46U G68C	0.607
G9A G38A A65U	0.565
C4U C27U G56A	0.694
C27U U35C A36G C49G	≤ 0.5
U16A C66A	0.653
A42U A43C U64C G68C	≤ 0.5
U7C C30U C34A A57U C66A	0.555
U8C G25A A37G A40G	≤ 0.5
A45G C46A A69U	0.768
G6C C11G A15C G25C C27G C30G G38C A70C	≤ 0.5
U3G C22G C29A	≤ 0.5
G6C U47G	0.588
C11U A42G C46G G56C A65C	≤ 0.5
G10A A69G	0.641
U2A G68U	0.773
U7A C29U A37C U53A C55U C60A	≤ 0.5
U28A A45C	0.79
C5A A14G C24A G63A A69U	≤ 0.5
U7G C29U C31U G38C A70G	≤ 0.5
U7A G38A	0.695
U3C C11U A40U G58A	0.627

Variant	yeast fitness
C31U C46U G51A A65C	0.643
G6A G12C U16C C31U G52C A70G	0.651
U26C A36C U64A A70C	≤ 0.5
C4U U7G C34G A70U	≤ 0.5
C33A C34U	≤ 0.5
C4U A15C A43U	≤ 0.5
C31G G39A A70G	0.553
U13A A40G A57U G68A	0.524
A14C C22A U59G C62G	≤ 0.5
C4U A20C A40U C55G	0.578
C11G A15U C24G A40G A42U	≤ 0.5
A14C A15U U47G	≤ 0.5
C5U A65G	0.94
C33U A36U G51C A69U	0.551
U8G C11G U32A C55U G67C	≤ 0.5
G9C G10A C29U A37U C62U G67A A70C	≤ 0.5
C11G U28A A70U	≤ 0.5
A40U G48C G63A	0.602
C5A A20C A36C A45C	≤ 0.5
C34G A42G	0.716
C11A C66G	0.613
U7C U54C C55G	0.655
C4A A45U G51A	≤ 0.5

From the RNAGym collection of RNA variant scans (doi:10.1126/science.aae0568)
